ChEMBL document CHEMBL2062413, “Design of β-amyloid aggregation inhibitors from a predicted structural motif” (J Med Chem, 2012)
Active and inactive are the calls of the source. The calls are words filed in the database; no cut-off is given here.

Experiments:
[1] = biological target: T1, Amyloid-beta precursor protein (Homo sapiens, UniProt P05067); experiment: Inhibition of amyloid beta42 aggregation assessed as reduction in fluorescence after 4 days by thioflavin T-based fluorometry
In short: (§1)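 Aβ42 at 25 μM was incubated with a range of compound concentrations in triplicate at 37°C with shaking for four days, read at t=0 and t=4 d. Compound was taken from a 10 mM DMSO stock diluted in PBS. Aliquots were added to 25 μM ThT in 50 mM glycine, pH 8, for 5 min, then read at ex 446/em 490 nm. IC50 was taken from % fluorescence of untreated control.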

[2] = Drug degradation in aqueous buffer assessed as N-(2-amino-4-methylphenyl)-4-chlorobenzenesulfonamide formation up to 24 hrs by LC-MS analysis at pH 7.4; assay type: physicochemical; settings: pH 7.4, 24 h
[3] = biological target: T1, Amyloid-beta precursor protein; experiment: Inhibition of amyloid beta42 aggregation assessed as reduction in fluorescence measured immediately post-compound addition by thioflavin T-based fluorometry; in short: as §1
[4] = Drug degradation in aqueous buffer assessed as N-(2-amino-4-methylphenyl)benzo[b]oxirene-3-sulfonamide formation up to 24 hrs by LC-MS analysis at pH 7.4; assay type: physicochemical; settings: pH 7.4, 24 h
[5] = Drug degradation in aqueous buffer assessed as (E)-N-(2-(3,5-dichloro-2-hydroxybenzylideneamino)-4-methylphenyl)benzo[b]oxirene-3-sulfonamide formation up to 24 hrs by LC-MS analysis at pH 7.4; assay type: physicochemical; settings: pH 7.4, 24 h
[6] = tested on: PC-12; experiment: Cytotoxicity against rat PC12 cells assessed as reduction in cell viability at 50 uM after 48 hrs by MTT assay; assay type: cell-based; settings: pc-12, 48 h
[7] = biological target: T1, Amyloid-beta precursor protein; experiment: Inhibition of amyloid beta42 aggregation assessed as inhibition of fibril formation at 25 uM after 5 days by circular dichroism
In short: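 Circular dichroism: 25 μM Aβ42 alone or mixed 1:1 with 25 μM compound, incubated at 37°C with orbital shaking at 200 rpm. Spectra taken every 24 h for 5 days at 37°C in a 1-mm cell, 190–260 nm, 0.2-nm resolution, 1-nm bandwidth, background-subtracted and averaged. Compound dissolved to 10 mM in NaOH, then diluted in PBS.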

[8] = Inhibition of amyloid beta42 assessed as decrease in mature fibril formation at 25 uM after 4 days by […] electron microscopy
In short: (§2)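 Negative-stain TEM: 25 μM Aβ42 alone or with 25 μM compound (1:1), incubated four days at 37°C. Aliquots spotted 2 min on glow-discharged carbon-coated Formvar grids and stained with 1% uranyl acetate.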

[9] = Inhibition of amyloid beta42 assessed as increase in amorphous aggregates at 25 uM after 4 days by […] electron microscopy; in short: as §2
[10] = Drug degradation in aqueous buffer assessed as 3,5-dichloro-2-hydroxybenzaldehyde formation up to 24 hrs by LC-MS analysis at pH 7.4; assay type: physicochemical; settings: pH 7.4, 24 h

T1 sequence (P05067 whole entry): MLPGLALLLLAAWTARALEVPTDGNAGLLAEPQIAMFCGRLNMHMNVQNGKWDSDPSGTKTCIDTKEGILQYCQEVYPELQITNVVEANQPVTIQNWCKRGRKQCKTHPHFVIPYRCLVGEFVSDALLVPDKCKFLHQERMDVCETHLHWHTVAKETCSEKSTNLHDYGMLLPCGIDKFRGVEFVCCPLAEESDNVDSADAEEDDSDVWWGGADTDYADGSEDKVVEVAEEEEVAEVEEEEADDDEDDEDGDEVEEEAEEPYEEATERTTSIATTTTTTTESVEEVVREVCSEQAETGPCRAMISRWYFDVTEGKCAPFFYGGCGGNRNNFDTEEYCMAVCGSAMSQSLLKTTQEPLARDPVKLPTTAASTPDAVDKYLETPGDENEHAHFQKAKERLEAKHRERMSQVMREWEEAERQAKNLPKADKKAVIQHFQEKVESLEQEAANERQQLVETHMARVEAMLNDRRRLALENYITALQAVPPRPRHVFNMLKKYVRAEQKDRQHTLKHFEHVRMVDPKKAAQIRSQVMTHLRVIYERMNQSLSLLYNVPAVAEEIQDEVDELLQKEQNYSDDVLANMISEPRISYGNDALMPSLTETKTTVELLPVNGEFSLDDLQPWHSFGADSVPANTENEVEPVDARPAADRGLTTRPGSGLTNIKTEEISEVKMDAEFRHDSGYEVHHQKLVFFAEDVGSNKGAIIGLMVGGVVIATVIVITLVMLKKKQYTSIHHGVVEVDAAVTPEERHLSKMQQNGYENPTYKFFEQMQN

For `Cc1ccc(NS(=O)(=O)c2ccc(Cl)cc2)c(N)c1`, the IC50 [1] was 23 µM, the inhibition [1] was “Dose-dependent effect” and the Drug degradation [2] was “Active”. The IC50 [3] was 30 µM.

In the case of `Cc1ccc(NS(=O)(=O)c2ccc3c(c2)O3)c(N)c1`, the Drug degradation [4] is reported as “Active”.

With `Cc1ccc(NS(=O)(=O)c2ccc3c(c2)O3)c(/N=C/c2cc(Cl)cc(Cl)c2O)c1` the Drug degradation [5] was “Active”.

With `Cc1ccc(NS(=O)(=O)c2ccc(Cl)cc2)c(/N=C/c2cc(Cl)cc(Cl)c2O)c1` the IC50 [1] was 13 µM, the inhibition [1] was “Dose-dependent effect” and the Activity [6] was 40%. The inhibition [7] was “Active”, the IC50 [3] was 62 µM and the inhibition [8] was “Active”. For the same compound, the inhibition [9] was “Active”.

In the case of `O=Cc1cc(Cl)cc(Cl)c1O`, the inhibition [1] is reported as “inactive” and the Drug degradation [10] is reported as “Active”.
